Data on five molecules can be found in ChEMBL document CHEMBL1137876, “Synthesis and biological evaluation of novel cytotoxic phospholipids for prostate cancer” (Bioorg Med Chem Lett, 2004).

Experiment [1] in a line: Concentration required to inhibit proliferation of PPC-1 prostate cancer cell lines. Particulars: Homo sapiens; call rule not given here. It counts as functional, cell-based. In short, it runs like this: (§1)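 SRB assay. Cells were exposed to compound at 0–100 µM for 96 h, then fixed with 10% trichloroacetic acid, washed five times with water, air dried overnight and stained with SRB. Protein-bound dye was read at 540 nm.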

Experiment [2] deals with LNCaP. The experiment in a line: Concentration required to inhibit proliferation of LNCaP prostate cancer cell lines. It counts as functional, cell-based. Particulars: Homo sapiens. In short, it runs like this: as §1
The subject of experiment [3] is PC-3. Put plainly: Concentration required to inhibit proliferation of PC-3 prostate cancer cell lines. It is filed as functional, cell-based. Particulars: Homo sapiens. The method, boiled down:
as §1

For another experiment, the system named is CHO. The experiment in a line: Concentration required to inhibit tumor growth in CHO cells. To be noted: Cricetulus griseus. It is filed as functional, cell-based. The method, boiled down:
as §1

Experiment [4] deals with DU-145. Put plainly: Concentration required to inhibit proliferation of DU-145 prostate cancer cell lines. It is filed as functional, cell-based. To be noted: Homo sapiens. In short, it runs like this:
as §1

Experiment [5] can be described thus: Concentration required to inhibit proliferation of TSU prostate cancer cell lines. It is filed as functional, cell-based. Particulars: Homo sapiens. In short, it runs like this: as §1
Experiment [6] is described as follows: Concentration required to inhibit tumor growth in RH7777 cells. It is filed as functional, cell-based. In short, it runs like this: as §1
Experiment [7] concerns LNCaP. Put plainly: Concentration required to inhibit proliferation of LNCaP prostate cancer cell lines; NA denotes not active. It counts as functional, cell-based, Homo sapiens. The method, boiled down:
as §1

Experiment [8] deals with DU-145. The experiment in a line: Concentration required to inhibit proliferation of DU-145 prostate cancer cell lines; NA denotes not active. It counts as functional, cell-based, Homo sapiens. In short, it runs like this:
as §1

A short description of experiment [9]: Concentration required to inhibit proliferation of TSU prostate cancer cell lines; NA denotes not active. It counts as functional, cell-based, Homo sapiens. The method, boiled down:
as §1

Experiment [10] relates to PC-3. Put plainly: Concentration required to inhibit proliferation of PC-3 prostate cancer cell lines; NA denotes not active. It is filed as functional, cell-based, Homo sapiens. The method, boiled down: as §1

In general, IC50 refers to the concentration that gives 50% inhibition. Read a high IC50 as lower potency. Regarding `CCCCCCCC/C=C/CCCCCCCCNC(=O)[C@@H](N)CO`, the IC50 in experiment [1] was 5.1 µM; in the experiment on LNCaP [2] it was 6.6 µM; in the experiment on PC-3 [3] it was 5.9 µM; with CHO, 5.2 µM; in the experiment with DU-145 [4], 6.9 µM; in experiment [5], 5.5 µM. In [6], this molecule gave an IC50 of 6.8 µM.

Turning to `CCCCCCCC/C=C/CCCCCCCCC(=O)NCCOP(=O)(O)O`, the IC50 was 50 µM in experiment [1]; “Not Active” with LNCaP [7]; greater than 50 µM in the experiment on PC-3 [3]; greater than 50 µM in the experiment on CHO; greater than 50 µM in the experiment on DU-145 [4]; greater than 50 µM in experiment [5]. Further, the IC50 in [6] was greater than 50 µM.

Turning to `CCCCCCCC/C=C/CCCCCCCCC(=O)NCCO`, the IC50 in experiment [1] was greater than 20 µM; in the experiment on LNCaP [7], “Not Active”; in the experiment with DU-145 [8], “Not Active”; with CHO, greater than 20 µM; in experiment [9], “Not Active”; in the experiment on PC-3 [10], “Not Active”. Further, the IC50 in experiment [6] is greater than 20 µM.

In the case of `CCCCCCCCNC(=O)[C@H](CO)NC(=O)CCCCCCC`, the IC50 is 81.2 µM in [1]; greater than 100 µM in the experiment with LNCaP [2]; 81.5 µM with PC-3 [3]; greater than 100 µM with CHO; greater than 100 µM in the experiment with DU-145 [4]; 93.8 µM in experiment [5].

`O=c1[nH]cc(F)c(=O)[nH]1` [FLUOROURACIL] displayed an IC50 in the experiment with LNCaP [2] of 4.9 µM.
